Screening results deposited in PubChem by several laboratories.
UBC9 SUMO inh – inhibitors of human SUMOylation (UBC9); P63279; HTRF SUMOylation assay, SAE1/SAE2 + UBC9, in vitro; inhibition, % at 35 µM; 290,000 tested, 0.36% active; AID 2006; in the data active means inhibition above about 50%, passing the limit was not always enough
Apaf-1 inh – human Apaf-1 inhibition; O14727; reconstituted apoptosome caspase-3 activity, DEVD-Rh110 fluorescence; inhibition, % at 20 µM; 330,000 tested, 0.71% active; active means inhibition of at least 40% at 20 µM;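 further: plate controls were DMSO wells for no effect and DEVD-CHO caspase inhibitor wells for full effect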
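System: reconstituted apoptosome with Apaf-1, cytochrome c, caspase-9, procaspase-3, dATP; Signal: Rh110 fluorescence intensity; Schedule: 30 min compound preincubation, 50 min activation, room temperature; Reagent: cytochrome c trigger plus (Z-DEVD)2-Rh110 caspase-3 substrate.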
GSTO1 counter – blocks human GSTO1 in RBBP9 counter-screen; recombinant GSTO1, activity-based probe fluorescence polarization; inhibition, % at 5.96 µM; 300,000 tested, 1.1% active; AID 1974;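 active means inhibition above the campaign mean inhibition plus 3 SD, cut at about 35% in these data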;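 further: 0% = GSTO1-1 with DMSO and 100% = wells lacking GSTO1-1 enzyme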
HKDC1 inh – blocks human hexokinase HKDC1 activity. Q2TB90. recombinant HKDC1, G6PDH/diaphorase resazurin coupled fluorescence. inhibition, % at 20 µM. 340,000 tested, 0.16% active. AID 493160;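 active means inhibition above about 35% when tested at 20 µM, limit read from the data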;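 further: plate controls were DMSO wells with enzyme for no effect and DMSO wells lacking enzyme for full effect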
Target sequence (Q2TB90 whole entry, looked up): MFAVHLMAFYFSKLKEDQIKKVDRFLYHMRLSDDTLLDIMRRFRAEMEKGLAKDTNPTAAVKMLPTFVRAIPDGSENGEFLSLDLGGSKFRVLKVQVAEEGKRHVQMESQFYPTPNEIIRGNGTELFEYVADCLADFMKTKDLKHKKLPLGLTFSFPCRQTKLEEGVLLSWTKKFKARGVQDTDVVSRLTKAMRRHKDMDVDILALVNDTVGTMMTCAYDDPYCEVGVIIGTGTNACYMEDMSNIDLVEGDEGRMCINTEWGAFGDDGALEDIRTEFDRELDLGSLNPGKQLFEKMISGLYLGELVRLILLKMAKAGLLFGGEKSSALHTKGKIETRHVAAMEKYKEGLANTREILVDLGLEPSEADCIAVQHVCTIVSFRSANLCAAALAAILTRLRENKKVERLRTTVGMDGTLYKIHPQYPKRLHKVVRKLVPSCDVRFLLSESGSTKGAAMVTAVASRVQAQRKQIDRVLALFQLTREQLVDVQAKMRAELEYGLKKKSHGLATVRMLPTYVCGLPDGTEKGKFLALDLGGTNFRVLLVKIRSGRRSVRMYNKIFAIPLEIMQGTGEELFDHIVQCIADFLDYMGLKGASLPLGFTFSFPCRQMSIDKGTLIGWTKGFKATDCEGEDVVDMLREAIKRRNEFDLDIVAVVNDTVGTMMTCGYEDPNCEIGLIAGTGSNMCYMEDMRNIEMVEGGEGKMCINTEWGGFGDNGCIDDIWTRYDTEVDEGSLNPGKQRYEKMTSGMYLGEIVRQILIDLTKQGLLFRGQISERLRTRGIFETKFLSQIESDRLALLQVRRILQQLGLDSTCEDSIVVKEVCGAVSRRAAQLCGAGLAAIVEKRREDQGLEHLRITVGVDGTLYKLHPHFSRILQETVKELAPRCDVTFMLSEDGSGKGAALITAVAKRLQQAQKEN
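Test system: recombinant HKDC1 (HK5) hexokinase enzyme, produced in-house; Amount: enzyme 5 µg/mL final; Buffer or medium: Tris pH 8.0 buffer with MgCl2, Tween-20, BSA, BME; Reagent: glucose and ATP substrates; Doses: 20 µM test compound, 1% DMSO; Incubation: 90 min reaction incubation at room temperature, dark; Detection: resorufin fluorescence at 613 nm.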
Redox H2O2 prof – compounds producing H2O2 with reducing agent – biochemical, NIH compound library profiling, artefact control for MLSCN library redox annotation, primary screen; DTT-dependent redox cycling H2O2, phenol red/HRP absorbance; 100% = 100 µM peroxide control, 0% = buffer; activation, % at 10 µM; 200,000 tested, 0.03% active;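 active means activation of at least 50% relative to the plate's high and low controls in the primary single-dose screen; inactive means activation below 50%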;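 further: compound incubated with DTT at 0.8 mM final as the reducing agent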
Apaf-1 inh conf – Apaf-1 inhibition, single-dose confirmed. shares compounds with Apaf-1 inh. reconstituted apoptosome, caspase-3 DEVD-Rh110 fluorescence. inhibition, % at 20 µM. 1,800 tested, 25% active. AID 504614;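 active means mean inhibition of at least 40% at 20 µM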;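 further: plate controls were DMSO wells for no effect and DEVD-CHO caspase inhibitor control wells for full effect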
Rh110 interf inh – counter-screen for Apaf-1 inhibitors: fluorescence interference; activation (fluorescence interference), % at 20 µM; shares compounds with Apaf-1 inh; 1,800 tested, under 10 active; AID 504615; Rh110 fluorescence interference, quenched caspase reaction;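 active means signal rise of 40% or more at 20 µM, treated as a fluorescence artifact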
Apaf1 inh interf – shows fluorescence interference in the Apaf-1 inhibitor assay format; AID 588538; IC50, µM; shares compounds with Apaf-1 inh; fluorescence interference counterscreen, Apaf-1 assay format; 460 tested, under 10 active; call rule not given here
Active calls of the source: *; . = no result given. Most compounds without a hit are left out; they make up all but 1.4% or so of the library.

SMILES	UBC9 SUMO inh	Apaf-1 inh	GSTO1 counter	HKDC1 inh	Redox H2O2 prof	Apaf-1 inh conf	Rh110 interf inh	others
CNC(=S)N(CCCn1ccnc1)Cc1c(F)cccc1Cl	2.9	10.0	-0.9	-4.4	.	.	.
O=C1C2C3C=CC(C2C(=O)N1CCO)C1C(=O)N(CCO)C(=O)C31 (configuration not stated)	9.1	-0.4	-1.1	-2.1	.	.	.
C=CCn1c(COc2cccc(C)c2)nnc1SC(C)C(=O)NC1CC1 (configuration not stated)	.	41.2*	.	-5.2	.	46.9*	6.1	Apaf1 inh interf=>100
Cc1ccc(C)c(NC(=O)CN(C)C(=O)c2cccc(S(=O)(=O)N3CCN(Cc4ccccc4)CC3)c2)c1	1.9	41.0*	-1.4	1.9	.	36.6	-0.5
COC(=O)c1ccc(CNC(=O)C2CCC(=O)N(CCN3CCOCC3)C2)cc1 (configuration not stated)	9.2	-9.8	.	-3.1	.	.	.
CCN1/C(=C/C(C)=C/c2sc3ccccc3[n+]2CC)Sc2ccccc21	11.8	52.7*	-361.7	-1.6	0.2	60.6*	29.6	Apaf1 inh interf=51.2*
CCN(CCn1cccn1)C(=O)c1ccc(OC2CCN(C(=O)COC)CC2)cc1	5.6	3.0	0.0	-6.9	.	.	.
COc1ccc(NC(=O)CN(C)C(=O)C2CSC3(C)CCC(=O)N23)cc1 (configuration not stated)	.	42.7*	.	-2.8	.	33.7	16.2
COC(=O)C1=C(C)N(Cc2ccccc2)C(=NCC(C)C)N[C@H]1c1cccc(F)c1	.	43.8*	.	-2.8	.	5.2	-1.1
CC[C@@H](C)[C@@H]1CN([C@@H](CN2CCC[C@H]2CN2C(N)=NC[C@@H]2Cc2ccccc2)C(C)C)C(=N)N1CCCC1CCCC1	.	63.1*	.	8.8	.	13.3	10.8
O=C(c1ccccc1)C1CCN(C(=O)c2cccs2)CC1	2.1	0.5	-5.0	-1.1	.	.	.
OC(c1cc(C(F)(F)F)nc2c(C(F)(F)F)cccc12)C1CCCCN1 (configuration not stated)	.	48.2*	-0.7	3.6	.	27.1	1.6
COn1c2c(c3c4nonc4ccc31)CCCC2	40.2	46.5*	9.1	20.5	-2.0	52.0*	9.5
CCCCCCCCCCCCCCCC(O)C(N)CO (configuration not stated)	7.5	80.2*	1.8	-7.3	0.4	20.8	12.9
COc1ccc(Cl)cc1N(CC(=O)N1CCCC1)S(C)(=O)=O	-3.3	-3.9	0.8	0.2	.	.	.
CCCCCCCCCCOC(=O)Cn1c(COc2ccc(OC)cc2)[n+](C)c2ccccc21	17.3	72.4*	5.8	5.0	.	68.2*	17.4	Apaf1 inh interf=>100
Cc1cc(C(=O)N/N=C/c2cc(Br)cc(Br)c2OC(=O)c2ccccc2)n[nH]1	-44.0	-4.1	-5.8	.	0.8	.	.
CCN(CC)S(=O)(=O)c1cccc(C(=O)NCCc2ccccc2)c1	.	5.0	2.1	-7.8	-0.3	.	.
COc1ccccc1C(=O)OCC(=O)NC1CCCC1	0.3	4.4	-8.3	-8.6	.	.	.
COC(=O)c1ccc(C(=O)Nc2ccc(N)cc2N)cc1	29.9	48.2*	7.8	8.2	-1.9	13.1	1.1
NC(=O)CSc1nc2scc(-c3ccc(Cl)cc3)c2c(=O)n1Cc1ccccc1	2.9	46.9*	-3.2	-0.7	0.3	18.5	1.5
CC(C)C[C@@H](CO)N1CCN(Cc2cccnc2)CCC1=O	0.0	-9.0	-0.3	-1.4	.	.	.
CN1CCN(C2=C(NS(=O)(=O)c3cccs3)C(=O)c3ccccc3C2=O)CC1	14.9	31.3	16.8	11.5	.	.	.
COc1ccc(-n2c(NC(=O)c3ccco3)c(C#N)c3nc4ccccc4nc32)cc1	86.4	96.4*	19.1	13.3	-0.5	93.0*	3.2	Apaf1 inh interf=>100
CCOC(=O)Cn1c(COc2ccccc2OC)[n+](C)c2ccccc21	.	-7.3	4.6	0.1	.	.	.
